Assays:
Type in all cases: physicochemical
[1] = Antioxidant activity assessed as DPPH radical scavenging activity measured as rate constant after 10 secs by UV-visible spectrophotometry; details: 10 s
In short: (§1)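 DPPH radical decay, antioxidant at 1.67, 16.7 or 60.0 μM. After 10 s of mixing with DPPH, A517 was read at once and then every 15 s for 5 min. The second-order rate constant k and the plateau absorbance (t → ∞) came from curve-fitting absorbance vs time under global second-order kinetics.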

[2] = Antioxidant activity assessed as DPPH radical scavenging activity at 1.67 uM measured as absorbance (t -> infinity) after 10 secs by UV-visible spectrophotometry; details: 10 s; in short: as §1
[3] = Antioxidant activity assessed as DPPH radical scavenging activity at 16.7 uM measured as absorbance (t -> infinity) after 10 secs by UV-visible spectrophotometry; details: 10 s; in short: as §1
[4] = Antioxidant activity assessed as DPPH radical scavenging activity at 60 uM measured as absorbance (t -> infinity) after 10 secs by UV-visible spectrophotometry; details: 10 s; in short: as §1
[5] = Antioxidant activity assessed as hydroxyl radical scavenging activity at 1.5 uM by ESR spin trapping assay
In short: (§2)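 Hydroxyl radicals came from Fenton reaction (H2O2, EDTA, FeSO4 to start) with DMPO spin trap. Samples in ACN (stocks 0.03–0.3 mM) gave final 1.5, 2.5, 5.0 or 15.0 μM; ACN alone served as control. ESR signal was taken as the ratio of the DMPO adduct second-singlet amplitude to the TEMPO (2 μM, daily reference) first-singlet amplitude.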

[6] = Antioxidant activity assessed as hydroxyl radical scavenging activity at 2.5 uM by ESR spin trapping assay; in short: as §2
[7] = Antioxidant activity assessed as hydroxyl radical scavenging activity at 5 uM by ESR spin trapping assay; in short: as §2
[8] = Antioxidant activity assessed as hydroxyl radical scavenging activity at 15 uM by ESR spin trapping assay; in short: as §2
[9] = Antioxidant activity assessed as superoxide anion radical scavenging activity at 40 uM measured as rate constant recorded every min for 7 mins by nitroblue tetrazolium assay (reference value: 0.188 +/- 0.001 /min)
In short: (§3)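 Superoxide came from hypoxanthine/xanthine oxidase (2 mM HPX, 0.56 U·mL−1 XOD stocks) with 0.34 mM NBT in 50 mM phosphate buffer pH 7.4. A560 was read every minute for 7 min. Pseudo-first-order rate constant k1 and final NBTH2 absorbance (t → ∞) came from curve-fitting absorbance vs time, with antioxidant at 40, 80 or 160 μM.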

[10] = Antioxidant activity assessed as superoxide anion radical scavenging activity at 80 uM measured as rate constant recorded every min for 7 mins by nitroblue tetrazolium assay (reference value: 0.188 +/- 0.001 /min); in short: as §3
[11] = Antioxidant activity assessed as superoxide anion radical scavenging activity at 160 uM measured as rate constant recorded every min for 7 mins by nitroblue tetrazolium assay (reference value: 0.188 +/- 0.001 /min); in short: as §3
[12] = Antioxidant activity assessed as superoxide anion radical scavenging activity at 40 uM measured as absorbance (t > infinity) recorded every min for 7 mins by nitroblue tetrazolium assay (reference value: 1.9 +/- 0.01); in short: as §3
[13] = Antioxidant activity assessed as superoxide anion radical scavenging activity at 80 uM measured as absorbance (t > infinity) recorded every min for 7 mins by nitroblue tetrazolium assay (reference value: 1.9 +/- 0.01); in short: as §3
[14] = Antioxidant activity assessed as superoxide anion radical scavenging activity at 160 uM measured as absorbance (t > infinity) recorded every min for 7 mins by nitroblue tetrazolium assay (reference value: 1.9 +/- 0.01); in short: as §3
[15] = Antioxidant activity assessed as superoxide anion radical scavenging activity measured as rate constant recorded every min for 7 mins by nitroblue tetrazolium assay; in short: as §3

Row | SMILES | K [1] | Activity [2] | Activity [3] | Activity [4] | Activity [5] | Activity [6] | Activity [7] | Activity [8] | K [9] | K [10] | K [11] | Activity [12] | Activity [13] | Activity [14] | Activity [15]
1 | COc1cc(/C=C/C(=O)O)ccc1O [FERULATE] | 12000 M⁻¹ s⁻¹ | 1.232 | 0.913 | 0.53 | 23% | 26% | 33% | 40% | 0.2 min⁻¹ | 0.14 min⁻¹ | 0.19 min⁻¹ | 1.27 | 1.4 | 1.03 | 
2 | COc1cc(/C=C/C(=O)O[C@H]2CC[C@@]3(C)C(=CC[C@H]4[C@@H]5CC[C@H]([C@H](C)CCCC(C)C)[C@@]5(C)CC[C@@H]43)C2)ccc1O | 12000 M⁻¹ s⁻¹ | 1.245 | 0.979 | 0.74 | 24% | 24% | 30% | 40% | 0.17 min⁻¹ | 0.11 min⁻¹ | 0.11 min⁻¹ | 1.76 | 1.71 | 1.82 | Dose-dependent effect
3 | COc1cc(/C=C/C(=O)O[C@H]2CC[C@@]3(C)[C@@H](CC[C@@H]4[C@@H]3CC[C@]3(C)[C@@H]([C@H](C)CC[C@@H](C)C(C)C)CC[C@@H]43)C2)ccc1O | 18000 M⁻¹ s⁻¹ | 1.198 | 1.091 | 0.79 | 23% | 27% | 34% | 43% | 0.13 min⁻¹ | 0.19 min⁻¹ | 0.13 min⁻¹ | 1.89 | 1.47 | 1.57 | 
4 | CC[C@H](/C=C/[C@@H](C)[C@H]1CC[C@H]2[C@@H]3CC=C4C[C@@H](OC(=O)/C=C/c5ccc(O)c(OC)c5)CC[C@]4(C)[C@H]3CC[C@]12C)C(C)C | 12000 M⁻¹ s⁻¹ | 1.144 | 1.01 | 0.72 | 23% | 26% | 30% | 44% | 0.18 min⁻¹ | 0.11 min⁻¹ | 0.11 min⁻¹ | 1.68 | 1.76 | 1.78 | Dose-dependent effect
5 | CC[C@H](CC[C@@H](C)[C@H]1CC[C@H]2[C@@H]3CC=C4C[C@@H](OC(=O)/C=C/c5ccc(O)c(OC)c5)CC[C@]4(C)[C@H]3CC[C@]12C)C(C)C | 13000 M⁻¹ s⁻¹ | 1.298 | 0.944 | 0.64 | 20% | 24% | 31% | 43% | 0.19 min⁻¹ | 0.19 min⁻¹ | 0.13 min⁻¹ | 1.64 | 1.38 | 1.16 | Dose-dependent effect
6 | COc1cc(/C=C/C(=O)O[C@H]2CC[C@@]3(C)C(=CC[C@H]4[C@@H]5CC[C@H]([C@H](C)CC[C@@H](C)C(C)C)[C@@]5(C)CC[C@@H]43)C2)ccc1O | 13000 M⁻¹ s⁻¹ | 1.273 | 1.045 | 0.7 | 21% | 25% | 29% | 39% | 0.17 min⁻¹ | 0.18 min⁻¹ | 0.13 min⁻¹ | 1.65 | 1.4 | 1.19 | Dose-dependent effect
7 | CCOC(=O)/C=C/c1ccc(O)c(OC)c1 [ETHYL FERULATE] | 13000 M⁻¹ s⁻¹ | 0.992 | 0.851 | 0.58 | 19% | 29% | 36% | 42% | 0.14 min⁻¹ | 0.16 min⁻¹ | 0.13 min⁻¹ | 1.9 | 1.7 | 1.6 | 
8 | COC(=O)/C=C/c1ccc(O)c(OC)c1 | 14000 M⁻¹ s⁻¹ | 1.008 | 0.896 | 0.57 | 19% | 31% | 36% | 43% | 0.15 min⁻¹ | 0.15 min⁻¹ | 0.14 min⁻¹ | 1.9 | 1.72 | 1.6 | 
9 | Oc1cccc(O)c1O [PYROGALLOL] | 120000 M⁻¹ s⁻¹ |  |  |  |  |  |  |  |  |  |  |  |  |  | 
10 | CC[C@H](CC[C@@H](C)[C@H]1CC[C@H]2[C@@H]3CC[C@H]4C[C@@H](OC(=O)/C=C/c5ccc(O)c(OC)c5)CC[C@]4(C)[C@H]3CC[C@]12C)C(C)C | 15000 M⁻¹ s⁻¹ | 1.156 | 0.991 | 0.64 | 22% | 25% | 28% | 40% | 0.14 min⁻¹ | 0.21 min⁻¹ | 0.14 min⁻¹ | 1.85 | 1.35 | 1.47 | 
